What was measured:
Type in all cases: cell-based
[1] = MTT cytotoxic assay, A549; settings: human, A549 cells
Procedure, shortened: (§1)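 Cells grown in RPMI-1640 with 10% fetal bovine serum, 5% CO2, 37 °C. Seeded at 5 × 10^4 cells per mL, 24 h to form a monolayer, then medium replaced with fresh medium plus test compound at 50, 25, 12.5, 6.25, 3.125, 1.5625 μg mL−1. After 3 days, MTT 4 h, formazan in DMSO, OD 570 nm. Inhibition rate from OD versus control, IC50 calculated; three individual experiments, mean ± SD; adriamycin positive control.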

[2] = MTT cytotoxic assay, HepG2; settings: human, HepG2 cells
Procedure, shortened: as §1

[3] = MTT cytotoxic assay, HeLa; settings: human, HeLa cells
Procedure, shortened: as §1

COc1cccc2c1C(=O)c1c(O)c3c(c(O)c1C2=O)C[C@@](O)(C(=O)CO)C[C@@H]3O[C@H]1C[C@H](N)[C@H](O)[C@H](C)O1 [Adriamycin, adriamycin]
IC50 at 3 days [1]: 680 ± 60 nM
IC50 at 3 days [2]: 1250 ± 40 nM
IC50 at 3 days [3]: 480 ± 70 nM
